Test results: ChEMBL document CHEMBL1777776, “Identification of 2-mercaptohexanoic acids as dual inhibitors of 5-lipoxygenase and microsomal prostaglandin E₂ synthase-1” (Bioorg Med Chem, 2011)
pIC50: −log10 of the molar value. Active and inactive are the calls of the source. No cut-off for these calls is given here.

Columns and labels:
[1] = molecular target: T1, Prostaglandin G/H synthase 2 (Homo sapiens) (UniProt P35354); assay: Inhibition of human recombinant COX2 assessed as residual activity at 10 uM after 5 mins
T1 sequence (whole entry): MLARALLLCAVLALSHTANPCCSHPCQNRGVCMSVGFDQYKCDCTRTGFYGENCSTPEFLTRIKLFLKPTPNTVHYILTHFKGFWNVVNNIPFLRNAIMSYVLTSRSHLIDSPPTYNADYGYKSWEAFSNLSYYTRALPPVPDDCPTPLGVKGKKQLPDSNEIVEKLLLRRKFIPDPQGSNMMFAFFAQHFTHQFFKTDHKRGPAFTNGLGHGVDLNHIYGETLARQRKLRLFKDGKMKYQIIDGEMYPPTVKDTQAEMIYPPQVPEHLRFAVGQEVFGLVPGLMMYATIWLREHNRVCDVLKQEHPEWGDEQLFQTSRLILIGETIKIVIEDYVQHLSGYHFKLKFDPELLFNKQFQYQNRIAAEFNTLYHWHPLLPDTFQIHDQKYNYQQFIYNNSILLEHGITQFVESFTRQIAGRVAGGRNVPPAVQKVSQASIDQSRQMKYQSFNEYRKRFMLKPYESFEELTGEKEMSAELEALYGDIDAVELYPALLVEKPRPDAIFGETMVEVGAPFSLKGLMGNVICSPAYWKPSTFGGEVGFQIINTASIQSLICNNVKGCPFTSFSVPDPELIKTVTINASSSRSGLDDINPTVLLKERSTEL
In short: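 Ovine COX-1 (50 units) or human recombinant COX-2 (20 units) in 1 ml 100 mM Tris pH 8 with 5 mM glutathione, 5 µM haemoglobin and 100 µM EDTA. Preincubated with 10 µM compound 5 min at 4 °C, warmed 60 s at 37 °C. Started with AA (5 µM for COX-1, 2 µM for COX-2), run 5 min at 37 °C. 12-HHT extracted and analysed by HPLC. n = 3.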

[2] = molecular target: T2, Polyunsaturated fatty acid lipoxygenase ALOX15 (Homo sapiens) (UniProt P16050); assay: Inhibition of 15-lipoxygenase in A23187-stimulated human PMNL assessed as reduction of 15(S)-H(P)ETE formation up to 10 uM preincubated 15 mins by RP-HPLC analysis in presence of exogenous arachidonic acid
T2 sequence (whole entry): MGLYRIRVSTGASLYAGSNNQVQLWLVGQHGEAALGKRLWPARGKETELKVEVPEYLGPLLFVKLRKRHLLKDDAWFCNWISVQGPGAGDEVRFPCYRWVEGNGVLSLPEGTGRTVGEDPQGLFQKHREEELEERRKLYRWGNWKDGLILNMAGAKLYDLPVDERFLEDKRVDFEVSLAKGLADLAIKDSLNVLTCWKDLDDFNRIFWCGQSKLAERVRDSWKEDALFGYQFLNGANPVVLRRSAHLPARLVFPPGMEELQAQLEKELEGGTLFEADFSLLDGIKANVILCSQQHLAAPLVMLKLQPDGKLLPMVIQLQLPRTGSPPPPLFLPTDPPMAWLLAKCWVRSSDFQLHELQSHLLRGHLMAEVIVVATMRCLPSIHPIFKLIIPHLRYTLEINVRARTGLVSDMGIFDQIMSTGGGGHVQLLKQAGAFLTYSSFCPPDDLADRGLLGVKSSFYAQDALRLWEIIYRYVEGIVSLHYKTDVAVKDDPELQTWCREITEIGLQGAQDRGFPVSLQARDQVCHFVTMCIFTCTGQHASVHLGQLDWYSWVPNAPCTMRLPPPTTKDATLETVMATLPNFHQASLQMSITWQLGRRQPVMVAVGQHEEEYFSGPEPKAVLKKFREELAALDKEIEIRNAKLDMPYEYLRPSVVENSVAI
In short: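 Freshly isolated human PMNL (5 × 10⁶/ml PGC buffer: PBS pH 7.4, 1 mg/ml glucose, 1 mM CaCl₂) preincubated with compound 15 min at 37 °C. Stimulated with 2.5 µM A23187 plus exogenous AA for 10 min at 37 °C. Stopped with methanol, PGB₁ added as internal standard, lipoxygenase products analysed by HPLC. Mean of n = 3–5.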

A549 = assay: Cytotoxicity against human A549 cells assessed as cell viability at 10 uM after 16 hrs by MTT assay; assay type: cell-based; conditions: a549, 5 h, in the assay text read “5 hrs” for “16 hrs”
In short: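 A549 cells plated at 4 × 10⁴ cells per well, incubated 16 h at 37 °C, 5% CO₂, then exposed to 10 µM compound or DMSO (≤0.3% final) for 5 h. MTT added for 4 h, formazan solubilized with SDS in 20 mM HCl, absorbance at 595 nm read relative to vehicle-treated cells.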

Prostaglandin E synthase = molecular target: T3, Prostaglandin E synthase (Homo sapiens, UniProt O14684); assay: Inhibition of mPGES-1 in human IL-1beta-stimulated A549 cell microsomes assessed as reduction of PGE2 formation from PGH2 after 15 mins; design: species or system Microsome
T3 sequence (O14684 whole entry): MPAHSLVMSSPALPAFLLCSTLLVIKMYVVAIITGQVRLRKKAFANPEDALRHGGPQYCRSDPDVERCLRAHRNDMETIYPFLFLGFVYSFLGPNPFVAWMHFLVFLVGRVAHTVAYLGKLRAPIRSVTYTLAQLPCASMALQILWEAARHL
In short: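 Microsomes from A549 cells stimulated 72 h with IL-1β (1 ng/ml), diluted to 50 µg/ml in 0.1 M potassium phosphate pH 7.4 with 2.5 mM glutathione. Preincubated with compound (1% DMSO final) 15 min at 4 °C. Reaction started with 20 µM PGH₂, run 1 min at 4 °C, stopped with FeCl₂/citric acid containing 11β-PGE₂; PGE₂ quantified. Mean of n = 3–5.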

inhibition [1]: inactive | inhibition [2]: inactive | pIC50 (Prostaglandin E synthase): 5.66
SMILES: CCCCC(Sc1ccc(OCCCOc2ccc(-c3ccccc3)cc2)cc1)C(=O)O (centres undefined)
Activity (A549): Non-toxic
